In data set [1] the test system is Mus musculus. The data set can be described thus: Tumor growth or regression measured as Percent treated by control at a dose of 42 mg/Kg to mice with MX-1 xenograft. The data set is classed as functional. In short, it runs like this: (§1)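 Subrenal capsule MX-1 mammary xenograft in mice, run at the National Cancer Institute per NIH Publication No. 84-2635. %T/C = (Δ tumor weight treated / Δ tumor weight control) × 100 where tumors grew. Where tumors regressed, %T/C = (Δ tumor weight treated / initial control tumor weight) × 100.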

Data set [2] has as its system Mus musculus. The data set can be described thus: Number of survivors after 11 days at a dose of 5.25 mg/Kg tested in 6 mice. The data set is classed as functional. The procedure, abridged:
(§2)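 MX-1 human mammary carcinoma xenograft implanted under the renal capsule of mice. The study was run at the National Cancer Institute following the procedures of NIH Publication No. 84-2635. Average tumor weight was recorded at the start and end of treatment, and survivors were counted after 11 days. Dosed groups were compared with an untreated control group.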

Data set [3] concerns B16. The data set can be described thus: Concentration required to inhibit the proliferation of B16 melanoma cells was determined. The data set is classed as functional, cell-based. To be noted: Mus musculus.
Data set [4] concerns Mus musculus. Put plainly: Final average tumor weight was measured in mice induced with human mammary carcinoma at a dose of 5.25 mg/Kg. Type of data set: functional. In short, it runs like this:
as §2

Data set [5] concerns Mus musculus. The data set can be described thus: Initial average tumor weight was measured in mice induced with human mammary carcinoma at a dose of 5.25 mg/Kg. Type of data set: functional. In short, it runs like this:
as §2

Data set [6] deals with B16. Put plainly: Percentage change in cell number of B16 melanoma cells treated with 10e-5 M dose. Type of data set: functional, Mus musculus. In short, it runs like this: (§3)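 B16 melanoma cells exposed to 10⁻⁵ or 10⁻⁶ M compound for 8 h, then rinsed three times with fresh medium. Cells then grown in drug-free medium for 48 h and counted. Result given as percent change relative to the cell number at time zero. Controls are the average of three experiments.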

The subject of data set [7] is Mus musculus. The data set can be described thus: Number of survivors after 11 days at a dose of 10.5 mg/Kg tested in 6 mice. Type of data set: functional. The procedure, abridged:
as §2

Data set [8] concerns B16. Put plainly: Percentage change in cell number of B16 melanoma cells treated with 10e-6 M dose. The data set is classed as functional, Mus musculus. In short, it runs like this: as §3
Data set [9] relates to Mus musculus. The data set can be described thus: Antitumor activity of taxoland the derivative against mammary carcinoma xenograft in mice. The data set is classed as functional. In short, it runs like this: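 MX-1 human mammary carcinoma xenograft implanted under the renal capsule in mice. Study run at the National Cancer Institute following NIH Publication No. 84-2635. Tumor weights recorded at the start and at the end. Survivors counted after 11 days. %T/C = (Δ tumor weight treated/Δ tumor weight control) × 100 where the tumor grows, and (Δ tumor weight treated/initial control tumor weight) × 100 where it regresses.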

In data set [10] the test system is Mus musculus. Put plainly: Final average tumor weight was measured in mice induced with human mammary carcinoma at a dose of 10.5 mg/Kg. The data set is classed as functional. In short, it runs like this: as §2
Data set [11] relates to Mus musculus. The data set can be described thus: Initial average tumor weight was measured in mice induced with human mammary carcinoma at a dose of 10.5 mg/Kg. Type of data set: functional. The procedure, abridged:
as §2

Data set [12] deals with Mus musculus. The data set can be described thus: Tumor growth or regression measured as Percent treated by control at a dose of 5.25 mg/Kg to mice with MX-1 xenograft. Type of data set: functional. The procedure, abridged:
as §1

The species entered for data set [13] is Bos taurus. Put plainly: Relative effect on microtubular assembly (Tubulin polymerized by derivative/tubulin polymerized by taxol). Type of data set: functional. The procedure, abridged:
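Bovine brain tubulin, purified from microtubule-associated proteins by phosphocellulose chromatography, used at 10 μM. Turbidity followed at 350 nm. Polymer pelleted at 200000g, 37 °C, 4 min, depolymerized on ice, and protein measured by Bradford.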

For data set [14], the system named is Mus musculus. Put plainly: Initial average tumor weight was measured in mice induced with human mammary carcinoma at a dose of 42 mg/Kg. Type of data set: functional. The procedure, abridged:
as §2

Data set [15] relates to Mus musculus. The data set can be described thus: Final average tumor weight was measured in mice induced with human mammary carcinoma at a dose of 42 mg/Kg. The data set is classed as functional. In short, it runs like this:
as §2

Data set [16] has as its system Mus musculus. The data set can be described thus: Tumor growth or regression measured as Percent treated by control at a dose of 10.5 mg/Kg to mice with MX-1 xenograft. The data set is classed as functional. In short, it runs like this:
as §1

For data set [17], the system named is Mus musculus. Put plainly: Number of survivors after 11 days at a dose of 42 mg/Kg tested in 5 mice. The data set is classed as functional. In short, it runs like this:
as §2

The nature of data set [18]: Solubility in water. Type of data set: physicochemical. To be noted: read-out: S.
Data set [19] has as its system B16. The data set can be described thus: Relative effect on B16 melanoma cell proliferation was determined [IC50 (taxol)/IC50 (derivative)]. The data set is classed as functional, Mus musculus.

Bounds are passed on as bounds.

A word on the T/C: it is the ratio of treated to control. The term IC50 denotes the concentration that inhibits the measured activity by half. A low value points to higher potency. Take `CC(=O)O[C@H]1C(=O)[C@]2(C)[C@@H](OC(=O)CN(C)C)C[C@H]3OC[C@@]3(OC(C)=O)[C@H]2[C@H](OC(=O)c2ccccc2)[C@]2(O)C[C@H](OC(=O)[C@H](OC(=O)CN(C)C)[C@@H](NC(=O)c3ccccc3)c3ccccc3)C(C)=C1C2(C)C.CS(=O)(=O)O.CS(=O)(=O)O`: the T/C in [1] is on record as 144%; in data set [12], 70%; in data set [16] it was 193%. Moreover, the values for the No. of survivors in data set [2], in data set [7] and in data set [17] were 6, 5 and 4, respectively. Besides, inhibition in data set [3] was half-maximal at 42 nM (IC50). Moreover, the “Final average tumor weight” value in data set [4] stood at 2.51 mg; in [10] it was 5.55 mg; in data set [15], 4.35 mg. Moreover, the “Initial average tumor weight” value in [5] came out at 0.71 mg; in [11], 0.59 mg; in [14], 0.66 mg. Moreover, the “Change in cell number” value in data set [6] was -72%; in data set [8], 137%. This molecule gave a Relative antitumor activity in data set [9] of 4. In addition, the Relative effect in data set [13] is 0.42; in data set [19] it was 0.45. Further, in [18], the solubility is greater than 8.11 mM.

The values are drawn from ChEMBL document CHEMBL1126013, “Synthesis and evaluation of some water-soluble prodrugs and derivatives of taxol with antitumor activity” (J Med Chem, 1992).
